Drawing on ChEMBL document CHEMBL1133472, “Synthesis and evaluation of N,N-dialkyl enkephalin-based affinity labels for delta opioid receptors” (J Med Chem, 2000), this text covers IC50 and Ratio for eight compounds.

Experiment [1] addresses Delta-type opioid receptor (Mus musculus, UniProt P32300). The experiment in a line: Binding affinity was measured in cloned Opioid receptor delta 1 expressed in CHO cells using [3H]- DPDPE as radioligand. The experiment is classed as cell-based. A digest of the protocol: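 Mouse δ receptor stably expressed in CHO cells; washed membranes (100 µg protein) incubated 90 min at 22 °C in 50 mM Tris pH 7.4 with 3 mM Mg2+ and peptidase inhibitors (bestatin, captopril, L-leucyl-L-leucine). [3H]DPDPE at 0.5-0.8 nM; nonspecific binding with 10 µM DPDPE. Filtration on PEI-soaked GF/B, scintillation counting.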

The next experiment concerns the target Mu-type opioid receptor (Rattus norvegicus, UniProt P33535). The experiment in a line: Binding affinity was measured in cloned Opioid receptor mu 1 expressed in CHO cells using [3H]- DAMGO as radioligand. The format is cell-based. A digest of the protocol:
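Rat µ receptor stably expressed in CHO cells; membranes (100 µg protein) incubated 90 min at 22 °C in 50 mM Tris pH 7.4 with 3 mM Mg2+ and bestatin, captopril, L-leucyl-L-leucine. [3H]DAMGO at 0.5-0.8 nM; nonspecific binding with 10 µM DAMGO. Filtration on PEI-presoaked GF/B filters, scintillation counting.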

Experiment [2] has as its system mu (Rattus norvegicus) & delta (Mus musculus) opioid receptors. The experiment in a line: Ratio of IC50 against mu opioid receptor to that of delta opioid receptor.

The structures appear in SMILES notation. Square brackets hold non-standard residues; d marks the D form. Peptide text beside a SMILES is read from it. * marks the point of attachment. ξ: configuration not given here. Tyr(Nα,Nα-Bn2) = O=C([C@H](Cc1ccc(O)cc1)N(Cc1ccccc1)Cc1ccccc1)*; Tyr(Nα,Nα-allyl2) = C=CCN(CC=C)[C@@H](Cc1ccc(O)cc1)C(=O)*; X1 = O=C(C(Cc1ccc(O)cc1)N(Cc1ccccc1)Cc1ccccc1)*; Phe(4-NH2) = Nc1ccc(C[C@H](N)C(=O)O)cc1; Aib = CC(C)(N)C(=O)O; BrAc = O=C(CBr)*; ξA = CC(N)C(=O)O

Mu-type opioid receptor, sequence (P33535 whole entry, looked up): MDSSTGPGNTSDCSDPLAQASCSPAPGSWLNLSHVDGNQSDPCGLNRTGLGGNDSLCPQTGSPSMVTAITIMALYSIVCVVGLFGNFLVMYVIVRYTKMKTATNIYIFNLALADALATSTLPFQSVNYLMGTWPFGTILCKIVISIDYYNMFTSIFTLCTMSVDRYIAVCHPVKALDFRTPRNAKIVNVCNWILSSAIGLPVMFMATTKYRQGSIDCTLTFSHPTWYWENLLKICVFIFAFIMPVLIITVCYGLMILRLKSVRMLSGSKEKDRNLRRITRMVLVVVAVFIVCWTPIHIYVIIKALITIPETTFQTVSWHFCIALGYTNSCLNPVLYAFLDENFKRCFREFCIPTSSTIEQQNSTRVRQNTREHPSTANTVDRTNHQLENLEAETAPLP
Delta-type opioid receptor, sequence (P32300 whole entry): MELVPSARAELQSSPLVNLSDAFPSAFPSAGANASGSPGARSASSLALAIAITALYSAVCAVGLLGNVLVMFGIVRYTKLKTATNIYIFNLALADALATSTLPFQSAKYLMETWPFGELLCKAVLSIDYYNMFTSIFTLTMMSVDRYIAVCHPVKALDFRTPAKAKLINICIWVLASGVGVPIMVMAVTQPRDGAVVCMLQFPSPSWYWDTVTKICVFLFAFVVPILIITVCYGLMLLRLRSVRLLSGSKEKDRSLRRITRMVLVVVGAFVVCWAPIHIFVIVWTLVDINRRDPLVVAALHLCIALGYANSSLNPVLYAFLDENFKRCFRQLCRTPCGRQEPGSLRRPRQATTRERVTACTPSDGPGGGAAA

What is called IC50 is the concentration that inhibits the measured activity by half. The low end stands for greater potency in that assay, the high end for weaker potency in that assay. On to `C=CCN(CC=C)[C@@H](Cc1ccc(O)cc1)C(=O)NC(C)C(=O)NC(C)C(=O)N[C@@H](Cc1ccc(NC(=O)CBr)cc1)C(=O)N[C@@H](CC(C)C)C(=O)O` (stereo partly drawn) ({Tyr(Nα,Nα-allyl2)}-[ξA][ξA][Phe(4-NH2)](BrAc)L-OH), for which the figures for the IC50 (in experiment [1]; on Mu-type opioid receptor) were 392 nM and more than 10000 nM, respectively.
Regarding `C=CCN(CC=C)[C@@H](Cc1ccc(O)cc1)C(=O)NC(C)(C)C(=O)NC(C)(C)C(=O)N[C@@H](Cc1ccccc1)C(=O)N[C@@H](CC(C)C)C(=O)O` (HELM PEPTIDE1{[C=CCN(CC=C)[C@@H](Cc1ccc(O)cc1)C(=O)[*:2]].[Aib].[Aib].F.L}$$$$V2.0), the IC50 was determined as 703 nM in experiment [1] and 18900 nM on Mu-type opioid receptor. Also, the Ratio in experiment [2] is 27.
Take `C=CCN(CC=C)[C@@H](Cc1ccc(O)cc1)C(=O)NC(C)(C)C(=O)NC(C)C(=O)N[C@@H](Cc1ccc(N)cc1)C(=O)N[C@@H](CC(C)C)C(=O)O` (stereo partly drawn) ({Tyr(Nα,Nα-allyl2)}-[Aib][ξA][Phe(4-NH2)]L-OH): the figures for the concentration for half-maximal inhibition (IC50) (in experiment [1]; at Mu-type opioid receptor) were 1390 nM and 87700 nM, respectively. The Ratio in experiment [2] came out at 63.
For `CC(C)C[C@H](NC(=O)[C@H](Cc1ccc(N=C=S)cc1)NC(=O)CNC(=O)CNC(=O)[C@H](Cc1ccc(O)cc1)N(Cc1ccccc1)Cc1ccccc1)C(=O)O` the same measures were 34.9 nM, 1900 nM and 54.
`CC(C)C[C@H](NC(=O)[C@H](Cc1ccc(NC(=O)CBr)cc1)NC(=O)CNC(=O)CNC(=O)C(Cc1ccc(O)cc1)N(Cc1ccccc1)Cc1ccccc1)C(=O)O` (stereo partly drawn) (X1-GG[Phe(4-NH2)](BrAc)L-OH): the Ratio in experiment [2] is 61.
With `CC(C)C[C@H](NC(=O)[C@H](Cc1ccc(NCCl)cc1)NC(=O)CNC(=O)CNC(=O)[C@H](Cc1ccc(O)cc1)N(Cc1ccccc1)Cc1ccccc1)C(=O)O`, the IC50 in experiment [1] was 145 nM; at Mu-type opioid receptor, 19000 nM. In addition, the Ratio in experiment [2] was 131.
Taken in the same sequence, the figures for `CC(C)C[C@H](NC(=O)[C@H](Cc1ccccc1)NC(=O)CNC(=O)CNC(=O)[C@H](Cc1ccc(O)cc1)N(Cc1ccccc1)Cc1ccccc1)C(=O)O` (HELM PEPTIDE1{[O=C([C@H](Cc1ccc(O)cc1)N(Cc1ccccc1)Cc1ccccc1)[*:2]].G.G.F.L}$$$$V2.0) were 78.2 nM, 1600 nM and 20.
On to `CC(C)C[C@H](NC(=O)[C@H](Cc1ccc(NC(=O)CBr)cc1)NC(=O)CNC(=O)CNC(=O)[C@H](Cc1ccc(O)cc1)N(Cc1ccccc1)Cc1ccccc1)C(=O)O` ({Tyr(Nα,Nα-Bn2)}-GG[Phe(4-NH2)](BrAc)L-OH), for which the IC50 in experiment [1] came to 149 nM; at Mu-type opioid receptor, 9100 nM.
